In brackets after ≈: the same amount, converted by molar mass.
Assays:
Liver microsome = experiment: Metabolic stability in rat liver microsomes; assay type: ADME
Procedure, shortened: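 The free acid was incubated with hepatic microsomes of each species. Stability is reported as clearance in μL/min/mg microsomal protein.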

[1] = target: Matrix metalloproteinase-14 (Homo sapiens, UniProt P50281); experiment: Inhibition of human recombinant GST-tagged MMP14 using Cy3-PLGLK(Cy5Q)AR-NH2 as substrate after 40 mins by spectrofluorimetry
Interstitial collagenase = target: T1, Interstitial collagenase (Homo sapiens, UniProt P03956); experiment: Inhibition of human recombinant MMP1 using Cy3-PLGLK(Cy5Q)AR-NH2 as substrate after 40 mins by spectrofluorimetry
T1 sequence (P03956 whole entry): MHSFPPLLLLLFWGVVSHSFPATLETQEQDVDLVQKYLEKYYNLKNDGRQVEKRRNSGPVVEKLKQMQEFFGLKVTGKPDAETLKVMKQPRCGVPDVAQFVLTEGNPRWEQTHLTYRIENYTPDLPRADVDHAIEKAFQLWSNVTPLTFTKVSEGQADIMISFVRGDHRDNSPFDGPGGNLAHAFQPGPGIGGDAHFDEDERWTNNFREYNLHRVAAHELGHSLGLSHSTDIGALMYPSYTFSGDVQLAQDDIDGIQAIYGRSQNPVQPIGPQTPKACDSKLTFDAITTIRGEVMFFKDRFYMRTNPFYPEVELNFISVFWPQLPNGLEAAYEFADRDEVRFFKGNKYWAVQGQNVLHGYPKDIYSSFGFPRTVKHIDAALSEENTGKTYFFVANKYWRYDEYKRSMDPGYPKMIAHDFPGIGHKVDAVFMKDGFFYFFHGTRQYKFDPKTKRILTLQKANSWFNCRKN
Procedure, shortened: (§1)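 Human recombinant pro-enzymes were activated with 1 mM APMA at 37 °C, for 2 h (MMP-1) or 18 h (MMP-3). Reactions were stopped with EDTA and read at […] nm. Activity was scaled to no-inhibitor and EDTA controls, and IC50 obtained by iterative fitting.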

Neutrophil collagenase = Neutrophil collagenase (Homo sapiens, UniProt P22894); experiment: Inhibition of human recombinant MMP8 using Cy3-PLGLK(Cy5Q)AR-NH2 as substrate after 40 mins by spectrofluorimetry
Stromelysin-2 = Stromelysin-2 (Homo sapiens, UniProt P09238); experiment: Inhibition of human recombinant MMP10 using Cy3-PLGLK(Cy5Q)AR-NH2 as substrate after 40 mins by spectrofluorimetry
Rattus norvegicus = experiment: Intrinsic clearance in iv dosed rat; assay type: ADME, organism-based; details: in vivo
Matrilysin = target: T2, Matrilysin (Homo sapiens, UniProt P09237); experiment: Inhibition of human recombinant MMP7 using Cy3-PLGLK(Cy5Q)AR-NH2 as substrate after 40 mins by spectrofluorimetry
T2 sequence (P09237 whole entry): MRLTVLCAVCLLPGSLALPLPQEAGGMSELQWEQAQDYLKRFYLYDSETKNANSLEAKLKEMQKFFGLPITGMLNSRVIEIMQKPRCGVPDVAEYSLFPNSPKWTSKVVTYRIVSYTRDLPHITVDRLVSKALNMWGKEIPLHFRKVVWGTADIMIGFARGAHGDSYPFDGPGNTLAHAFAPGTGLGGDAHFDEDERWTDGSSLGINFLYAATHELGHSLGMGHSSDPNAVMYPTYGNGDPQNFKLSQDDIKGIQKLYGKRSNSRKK

[2] = target: Voltage-gated inwardly rectifying potassium channel KCNH2 (Homo sapiens, UniProt Q12809); experiment: Inhibition of human ERG
[3] = Solubility of the compound in Britton-Robinson buffer at pH 7; assay type: physicochemical
[4] = Solubility of the compound in water; assay type: physicochemical; details: buffer
Stromelysin-1 = Stromelysin-1 (Homo sapiens, UniProt P08254); experiment: Inhibition of human recombinant MMP3 using Cy3-PLGLK(Cy5Q)AR-NH2 as substrate after 40 mins by spectrofluorimetry; procedure, shortened: as §1
[5] = target: 72 kDa type IV collagenase (Homo sapiens, UniProt P08253); experiment: Inhibition of human recombinant MMP2 using Cy3-PLGLK(Cy5Q)AR-NH2 as substrate after 40 mins by spectrofluorimetry
[6] = target: Matrix metalloproteinase-9 (Homo sapiens, UniProt P14780); experiment: Inhibition of human recombinant MMP9 using Cy3-PLGLK(Cy5Q)AR-NH2 as substrate after 40 mins by spectrofluorimetry
[7] = Apparent permeability in human Caco2 cells; assay type: ADME, cell-based; details: Caco-2
Collagenase 3 = Collagenase 3 (Homo sapiens, UniProt P45452); experiment: Inhibition of human recombinant MMP13 using Cy3-PLGLK(Cy5Q)AR-NH2 as substrate after 40 mins by spectrofluorimetry
[8] = target: Disintegrin and metalloproteinase domain-containing protein 17 (Homo sapiens, UniProt P78536); experiment: Inhibition of human recombinant TACE using Cy3-PLAQAV(Cy5Q-L-2,3-diaminopropionic acid)-RSSSRNH2 as substrate after 40 mins by spectrofluorimetry
[9] = Inhibition of cytochrome P450 (unknown origin); assay type: ADME; details: human

Voltage-gated inwardly rectifying potassium channel KCNH2, sequence (Q12809 whole entry): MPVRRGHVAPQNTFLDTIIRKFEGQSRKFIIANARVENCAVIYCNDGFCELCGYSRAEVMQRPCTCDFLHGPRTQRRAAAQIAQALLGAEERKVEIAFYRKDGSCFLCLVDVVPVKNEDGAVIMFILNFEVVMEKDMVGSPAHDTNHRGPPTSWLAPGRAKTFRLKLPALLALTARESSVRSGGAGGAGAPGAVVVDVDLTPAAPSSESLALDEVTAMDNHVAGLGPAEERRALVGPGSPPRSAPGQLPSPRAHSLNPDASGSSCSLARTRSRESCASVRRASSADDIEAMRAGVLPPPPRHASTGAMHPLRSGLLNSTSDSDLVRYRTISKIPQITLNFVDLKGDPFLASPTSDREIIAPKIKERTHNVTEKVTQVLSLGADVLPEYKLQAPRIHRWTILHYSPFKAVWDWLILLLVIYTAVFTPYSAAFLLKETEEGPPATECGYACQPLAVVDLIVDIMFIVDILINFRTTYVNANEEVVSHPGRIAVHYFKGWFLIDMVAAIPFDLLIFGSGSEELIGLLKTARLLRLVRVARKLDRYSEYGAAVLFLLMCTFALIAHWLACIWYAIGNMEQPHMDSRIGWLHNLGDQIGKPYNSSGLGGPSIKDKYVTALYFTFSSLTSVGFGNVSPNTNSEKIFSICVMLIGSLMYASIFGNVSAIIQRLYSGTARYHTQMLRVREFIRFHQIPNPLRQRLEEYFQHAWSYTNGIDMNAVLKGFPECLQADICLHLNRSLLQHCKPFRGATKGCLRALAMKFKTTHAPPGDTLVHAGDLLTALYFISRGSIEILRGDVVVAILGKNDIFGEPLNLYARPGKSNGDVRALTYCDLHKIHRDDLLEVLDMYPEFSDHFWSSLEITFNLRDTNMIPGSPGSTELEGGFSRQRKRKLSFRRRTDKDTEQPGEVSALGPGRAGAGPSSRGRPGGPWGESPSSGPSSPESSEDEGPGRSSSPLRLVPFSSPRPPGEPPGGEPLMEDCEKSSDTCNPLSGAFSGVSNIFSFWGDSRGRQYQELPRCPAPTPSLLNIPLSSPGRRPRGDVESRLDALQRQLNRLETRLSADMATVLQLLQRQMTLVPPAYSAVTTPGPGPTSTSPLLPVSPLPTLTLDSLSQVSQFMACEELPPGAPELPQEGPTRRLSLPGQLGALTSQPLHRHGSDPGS
Stromelysin-2, sequence (P09238 whole entry): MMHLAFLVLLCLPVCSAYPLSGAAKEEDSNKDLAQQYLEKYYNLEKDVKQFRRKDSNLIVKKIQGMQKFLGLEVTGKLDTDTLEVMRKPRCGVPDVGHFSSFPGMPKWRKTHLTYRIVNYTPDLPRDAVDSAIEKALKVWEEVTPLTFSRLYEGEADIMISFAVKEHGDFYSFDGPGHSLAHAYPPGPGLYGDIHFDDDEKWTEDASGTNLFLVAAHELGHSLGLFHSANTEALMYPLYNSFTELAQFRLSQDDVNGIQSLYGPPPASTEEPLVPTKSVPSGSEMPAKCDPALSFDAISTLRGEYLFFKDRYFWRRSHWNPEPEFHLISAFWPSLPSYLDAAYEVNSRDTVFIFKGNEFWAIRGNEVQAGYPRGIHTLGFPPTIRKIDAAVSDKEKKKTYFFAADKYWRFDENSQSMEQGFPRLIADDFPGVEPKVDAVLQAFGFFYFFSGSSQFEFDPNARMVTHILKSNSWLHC
Stromelysin-1, sequence (P08254 whole entry): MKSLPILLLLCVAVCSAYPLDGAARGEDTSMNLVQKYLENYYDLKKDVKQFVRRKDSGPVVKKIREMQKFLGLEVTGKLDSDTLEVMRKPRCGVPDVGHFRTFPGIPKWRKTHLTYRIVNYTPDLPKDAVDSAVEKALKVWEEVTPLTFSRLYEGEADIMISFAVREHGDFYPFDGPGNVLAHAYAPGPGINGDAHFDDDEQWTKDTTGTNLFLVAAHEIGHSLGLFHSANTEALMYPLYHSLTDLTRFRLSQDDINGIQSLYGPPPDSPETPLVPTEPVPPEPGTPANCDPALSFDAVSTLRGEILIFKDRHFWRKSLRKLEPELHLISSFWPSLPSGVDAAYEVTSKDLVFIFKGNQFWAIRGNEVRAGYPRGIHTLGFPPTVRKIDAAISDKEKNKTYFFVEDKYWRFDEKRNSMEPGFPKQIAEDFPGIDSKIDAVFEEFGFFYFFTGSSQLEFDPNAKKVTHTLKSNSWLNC
Disintegrin and metalloproteinase domain-containing protein 17, sequence (P78536 whole entry, the tested form may be a part): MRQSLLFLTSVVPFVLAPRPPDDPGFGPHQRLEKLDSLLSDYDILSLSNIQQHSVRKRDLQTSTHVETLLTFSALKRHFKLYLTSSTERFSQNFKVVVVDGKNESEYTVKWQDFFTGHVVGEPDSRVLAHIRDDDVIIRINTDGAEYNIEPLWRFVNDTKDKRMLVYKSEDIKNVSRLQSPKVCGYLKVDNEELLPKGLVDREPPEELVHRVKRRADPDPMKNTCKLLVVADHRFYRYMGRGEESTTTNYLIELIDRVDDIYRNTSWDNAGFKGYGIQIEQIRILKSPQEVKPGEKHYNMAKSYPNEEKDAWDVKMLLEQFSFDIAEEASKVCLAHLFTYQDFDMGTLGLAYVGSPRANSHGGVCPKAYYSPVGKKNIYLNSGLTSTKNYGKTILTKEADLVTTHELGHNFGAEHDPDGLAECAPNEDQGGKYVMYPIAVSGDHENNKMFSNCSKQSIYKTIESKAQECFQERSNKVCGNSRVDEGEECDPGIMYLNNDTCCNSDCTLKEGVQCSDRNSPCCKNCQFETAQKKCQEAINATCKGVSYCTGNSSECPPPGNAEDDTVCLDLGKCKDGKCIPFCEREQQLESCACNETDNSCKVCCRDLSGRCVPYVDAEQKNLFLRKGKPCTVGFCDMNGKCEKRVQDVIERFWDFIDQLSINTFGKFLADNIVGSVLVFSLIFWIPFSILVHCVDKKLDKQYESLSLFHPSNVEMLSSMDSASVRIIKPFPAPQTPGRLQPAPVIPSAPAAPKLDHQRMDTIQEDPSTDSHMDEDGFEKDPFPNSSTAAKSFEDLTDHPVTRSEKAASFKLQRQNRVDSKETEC
Neutrophil collagenase, sequence (P22894 whole entry): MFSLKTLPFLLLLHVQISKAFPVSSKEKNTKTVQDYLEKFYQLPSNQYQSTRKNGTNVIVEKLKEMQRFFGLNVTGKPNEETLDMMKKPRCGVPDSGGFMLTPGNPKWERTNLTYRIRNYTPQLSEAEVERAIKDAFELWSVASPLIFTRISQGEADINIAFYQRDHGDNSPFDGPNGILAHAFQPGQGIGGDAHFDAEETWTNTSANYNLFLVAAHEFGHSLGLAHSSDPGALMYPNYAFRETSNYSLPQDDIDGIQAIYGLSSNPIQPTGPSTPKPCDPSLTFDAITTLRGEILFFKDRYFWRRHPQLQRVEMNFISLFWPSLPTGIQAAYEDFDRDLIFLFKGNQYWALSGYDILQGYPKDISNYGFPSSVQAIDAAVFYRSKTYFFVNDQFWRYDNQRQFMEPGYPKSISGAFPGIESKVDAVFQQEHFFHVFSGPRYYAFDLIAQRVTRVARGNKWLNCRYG
72 kDa type IV collagenase, sequence (P08253 whole entry): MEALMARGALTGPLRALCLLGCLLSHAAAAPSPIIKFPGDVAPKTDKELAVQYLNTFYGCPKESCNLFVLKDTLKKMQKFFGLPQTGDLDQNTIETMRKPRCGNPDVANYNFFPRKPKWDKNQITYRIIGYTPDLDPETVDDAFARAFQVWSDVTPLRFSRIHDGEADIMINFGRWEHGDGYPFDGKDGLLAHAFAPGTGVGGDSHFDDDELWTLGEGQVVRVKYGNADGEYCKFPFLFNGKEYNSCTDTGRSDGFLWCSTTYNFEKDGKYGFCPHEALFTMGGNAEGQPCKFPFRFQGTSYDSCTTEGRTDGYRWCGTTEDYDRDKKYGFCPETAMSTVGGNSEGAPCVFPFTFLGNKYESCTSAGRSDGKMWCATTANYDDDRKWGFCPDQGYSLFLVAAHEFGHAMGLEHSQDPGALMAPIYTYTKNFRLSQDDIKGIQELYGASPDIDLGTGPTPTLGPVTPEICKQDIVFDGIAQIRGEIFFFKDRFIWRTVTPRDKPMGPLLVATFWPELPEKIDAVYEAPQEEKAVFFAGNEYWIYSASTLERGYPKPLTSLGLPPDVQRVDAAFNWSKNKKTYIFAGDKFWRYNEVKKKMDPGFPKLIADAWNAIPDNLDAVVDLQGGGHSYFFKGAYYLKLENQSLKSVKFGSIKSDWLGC
Matrix metalloproteinase-9, sequence (P14780 whole entry): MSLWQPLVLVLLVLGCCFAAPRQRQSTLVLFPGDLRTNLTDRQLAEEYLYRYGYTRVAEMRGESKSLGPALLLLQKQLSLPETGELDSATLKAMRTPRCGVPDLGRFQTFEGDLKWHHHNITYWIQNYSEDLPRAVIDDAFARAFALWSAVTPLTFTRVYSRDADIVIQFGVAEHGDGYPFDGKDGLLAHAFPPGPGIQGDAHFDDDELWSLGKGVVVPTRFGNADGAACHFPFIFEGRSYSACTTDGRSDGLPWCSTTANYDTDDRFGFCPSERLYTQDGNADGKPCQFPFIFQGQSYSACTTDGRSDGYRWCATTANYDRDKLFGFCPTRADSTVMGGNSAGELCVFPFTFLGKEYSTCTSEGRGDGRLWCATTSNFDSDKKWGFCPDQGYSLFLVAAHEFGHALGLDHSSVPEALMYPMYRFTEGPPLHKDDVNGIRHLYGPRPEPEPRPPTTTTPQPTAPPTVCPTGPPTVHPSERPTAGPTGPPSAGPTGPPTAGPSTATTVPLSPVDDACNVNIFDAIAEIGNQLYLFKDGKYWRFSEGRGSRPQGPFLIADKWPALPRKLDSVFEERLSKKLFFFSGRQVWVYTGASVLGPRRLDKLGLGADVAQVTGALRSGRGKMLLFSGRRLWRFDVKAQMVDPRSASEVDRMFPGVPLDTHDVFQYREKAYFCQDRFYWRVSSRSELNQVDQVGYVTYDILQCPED

Structure (SMILES): COc1cccc(CNC(=O)c2nc3ccc(F)c(OCCc4ccc(C(=O)O)cc4)c3c(=O)[nH]2)c1
- Microsomal clearance (Liver microsome): 70 µL/min/mg
- IC50 [1]: > 10 µM
- IC50 (Interstitial collagenase): > 10 µM
- IC50 (Neutrophil collagenase): 0.72 µM
- IC50 (Stromelysin-2): 0.16 µM
- CL (Rattus norvegicus): 28.3 mL/min/kg
- IC50 (Matrilysin): > 10 µM
- inhibition (INH) [2]: Not Active
- solubility [3]: 0.7 µg/mL (≈ 1.42 µM)
- solubility [4]: Insoluble
- IC50 (Stromelysin-1): 4 µM
- IC50 [5]: 5.3 µM
- IC50 [6]: > 10 µM
- Papp [7]: 4.77 ×10⁻⁶ cm/s
- IC50 (Collagenase 3): 3.9 pM
- IC50 [8]: > 10 µM
- inhibition (INH) [9]: Not Active

Source: ChEMBL document CHEMBL3352689 (J Med Chem, 2014)
